{"data": "Measured values pooled from the literature", "ABL1": "Tyrosine-protein kinase ABL1 (ABL1, Homo sapiens, UniProt P00519)"}
{"SMILES": "Cn1cncc1[C@](O)(COc1ccc(C#N)cc1-c1ccc(OC(F)(F)F)cc1)c1ccc(C#N)cc1", "target": "Tyrosine-protein kinase ABL1, phosphorylated (ABL1, Homo sapiens, UniProt P00519)", "assay": "cell-free assay, competition with immobilised ligand", "conditions": "1 µM", "quantity": "remaining binding", "result": "100%"}
{"SMILES": "Cn1cc(-c2cc(F)cc(N3CCn4c(cc5c4CCCC5)C3=O)c2CO)cc(Nc2ccc(N3CCN(C4COC4)CC3)cn2)c1=O", "target": "Tyrosine-protein kinase ABL1 (ABL1, Homo sapiens, UniProt P00519, Y253F)", "assay": "enzyme activity, inhibitor", "conditions": "0.1 µM", "quantity": "inhibition", "result": "3%"}
{"SMILES": "Cc1ncc(C)n2nc(/C=C/c3nc(N4CCCC4)cc(N4CCOCC4)n3)nc12", "target": "ABL1", "assay": "enzyme activity, inhibitor", "conditions": "10 µM", "quantity": "inhibition", "result": "14%"}
{"SMILES": "C#Cc1n[nH]c2c(-c3cn([C@@H](C)c4ccccc4)c(=O)[nH]c3=O)cc(F)cc12", "target": "ABL1", "assay": "enzyme activity, inhibitor", "conditions": "0.1 µM", "quantity": "inhibition", "result": "-2.2%"}
{"SMILES": "N#CC1(c2ccccn2)CCN(Cc2cc(C(=O)O)c(=O)n3ccccc23)CC1", "target": "Tyrosine-protein kinase ABL1, phosphorylated (ABL1, Homo sapiens, UniProt P00519, F317L)", "assay": "cell-free assay, competition with immobilised ligand", "conditions": "1 µM", "quantity": "remaining binding", "result": "84%"}
{"SMILES": "O=c1[nH]c2ccccc2n1C1CCN(Cc2ccc(-c3[nH]c4cc5ncnc5cc4nc3-c3ccccc3)cc2)CC1", "target": "ABL1", "assay": "cell-free assay", "conditions": "0.5 µM", "quantity": "remaining signal", "result": "98.2%"}
{"SMILES": "C#Cc1n[nH]c2c(-c3cn([C@@H](C)c4ccccn4)c(=O)[nH]c3=O)cc(F)cc12", "target": "ABL1", "assay": "enzyme activity, inhibitor", "conditions": "0.1 µM", "quantity": "inhibition", "result": "-3.6%"}
{"SMILES": "Cc1nn(C)cc1-c1nc2c(N3CCN(Cc4ccc(Cl)cc4)CC3)c(Cl)cnc2[nH]1", "target": "Tyrosine-protein kinase ABL1, phosphorylated (ABL1, Homo sapiens, UniProt P00519, Q252H)", "assay": "binding, competition with immobilised ligand", "conditions": "1 µM", "quantity": "remaining binding", "result": "84%"}
{"SMILES": "Nc1ncc(-c2nc(N3CCOCC3)nc(N3CCOCC3)n2)c(C(F)F)n1", "target": "Tyrosine-protein kinase ABL1, non-phosphorylated (ABL1, Homo sapiens, UniProt P00519, F317I)", "assay": "binding, competition with immobilised ligand", "conditions": "10 µM", "quantity": "remaining binding", "result": "84%"}
{"SMILES": "Cn1cc(-c2cccc(N3CCc4c(sc5c4CC(C)(C)C5)C3=O)c2CO)cc(Nc2ccncn2)c1=O", "target": "ABL1", "assay": "enzyme activity, inhibitor", "conditions": "1 µM", "quantity": "inhibition", "result": "-1%"}
